Source: ChEMBL document CHEMBL4406834, “Phenylthiazoles with nitrogenous side chain: An approach to overcome molecular obesity” (Eur J Med Chem, 2019)
≈ marks a conversion by molar mass, not a printed value. Calls of active or inactive are those of the source. The calls are words filed in the database; no cut-off is given here.

Tests used:
Staphylococcus aureus [1] = experiment: Antibacterial activity against methicilline-resistant Staphylococcus aureus NRS385 USA500 after 18 to 20 hrs by CLSI-based broth microdilution assay; format: functional
Outline: (§1)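 Broth microdilution per CLSI. Strains grown aerobically overnight on tryptone soy agar at 37 °C, adjusted to 0.5 McFarland, then diluted in cation-adjusted Mueller-Hinton broth to about 5 × 10^5 CFU/mL. Compounds (10 mg/mL DMSO stocks) serially diluted. Incubated aerobically at 37 °C for 18-20 h. MIC is the lowest concentration with no visible growth.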

Staphylococcus aureus [2] = experiment: (§2) Antibacterial activity against intracellular methicillin resistant Staphylococcus aureus USA400 infected in mouse J774 cells assessed as log10 reduction in intracellular bacterial cells at 2 times MIC concentration incubated for 24 hrs followed by re-plating on TSA plate for 18 to 22 hrs by serial dilution method; format: functional
Outline: (§3)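 J774 murine macrophages in DMEM + 10% FBS, 37 °C, 5% CO2, infected with MRSA USA400 at MOI ~10:1 for 1 h. Washed with gentamicin 100 µg/mL to kill extracellular bacteria. […] Cells lysed with 0.1% Triton-X, serially diluted in PBS, plated on TSA for 18-22 h, CFU counted. One-way ANOVA with Dunnett's test.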

Klebsiella pneumoniae = experiment: Antibacterial activity against Klebsiella pneumoniae BAA-1706; format: functional
[3] = Half life in Sprague-Dawley rat at 50 mg/kg, po administered via gavage measured over 12 hrs by LC-MS/MS analysis; format: ADME, organism-based; settings: in vivo
Outline: (§4)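 Three male naïve Sprague-Dawley rats received a single oral gavage dose of 50 mg/kg in 2% ethanol/48% PEG 400/50% water. Blood was collected into EDTA-K2 tubes over 12 h after dosing. Plasma was protein-precipitated with acetonitrile and compound concentration quantified by LC/MS/MS.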

Staphylococcus aureus [4] = experiment: Antibiofilm activity against methicillin resistant Staphylococcus aureus NRS384 USA300 assessed as disruption of preformed biofilm at 4 x MIC incubated for 24 hrs by crystal violet staining based spectrophotometric analysis relative to control; format: functional
Outline: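 MRSA USA300 overnight culture diluted 1:100 in tryptic soy broth + 1% glucose. Biofilm formed for 24 h at 37 °C. Planktonic cells removed, then compounds added at 256 to 2 µg/mL in TSB for 24 h at 37 °C. Wells washed with PBS, stained with 0.1% crystal violet for 30 min, destained with ethanol, read at OD595. Percent eradication relative to DMSO; unpaired t test.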

[5] = Clearance in Sprague-Dawley rat at 50 mg/kg, po administered via gavage after 12 hrs by LC-MS/MS analysis; format: ADME, organism-based; settings: in vivo; outline: as §4
HaCaT [6] = experiment: Cytotoxicity against human HaCaT cells up to 64 ug/ml after 2 hrs by MTS assay; format: cell-based
Staphylococcus aureus [7] = experiment: Bactericidal activity against methicilline-sensitive Staphylococcus aureus ATCC 6538 incubated for 18 to 20 hrs followed by replating on tryptic soy agar plate and further incubated for 18 to 24 hrs by CLSI-based broth microdilution assay; format: functional
Outline: (§5)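 MBC: after the broth microdilution MIC (CAMHB, ~5 × 10^5 CFU/mL, 37 °C, 18-20 h), 4 µL from wells without growth plated onto tryptic soy agar. Plates incubated 37 °C for 18-20 h. MBC is the lowest concentration giving 99.9% reduction in growth.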

Escherichia coli [8] = experiment: Bactericidal activity against Escherichia coli BW25113; format: functional
[9] = Cmax in Sprague-Dawley rat at 50 mg/kg, po administered via gavage measured after 90 mins by LC-MS/MS analysis; format: ADME, organism-based; set-up: dose 50 mg/kg, route oral; settings: in vivo; outline: as §4
Staphylococcus aureus [10] = experiment: Bactericidal activity against methicilline-sensitive Staphylococcus aureus NRS-107 incubated for 18 to 20 hrs followed by replating on tryptic soy agar plate and further incubated for 18 to 24 hrs by CLSI-based broth microdilution assay; format: functional; outline: as §5
[11] = Tmax in Sprague-Dawley rat at 50 mg/kg, po administered via gavage measured over 12 hrs by LC-MS/MS analysis; format: ADME, organism-based; settings: in vivo; outline: as §4
Staphylococcus aureus [12] = experiment: as §2, with “as” for “as log10”, “method relative to control” for “method”; format: functional; outline: as §3
Staphylococcus aureus [13] = experiment: Bactericidal activity against methicillin-resistant Staphylococcus aureus USA400 assessed as reduction in bacterial burden at 5 times MIC after 4 hrs by time kill assay; format: functional, organism-based
Acinetobacter baumannii = experiment: Antibacterial activity against Acinetobacter baumannii ATCC 19606; format: functional; settings: ATCC 19606 = CIP 70.34 = JCM 6841
Staphylococcus aureus [14] = experiment: Antibacterial activity against vancomycin-resistant Staphylococcus aureus 10 after 18 to 20 hrs by CLSI-based broth microdilution assay; format: functional; outline: as §1
Escherichia coli [15] = experiment: Antibacterial activity against Escherichia coli BW25113; format: functional
Caco-2 [16] = experiment: Cytotoxicity against human Caco2 cells up to 64 ug/ml after 2 hrs by MTS assay; format: cell-based; settings: caco-2, 2 h
[17] = system: Staphylococcus epidermidis; experiment: Antibacterial activity against methicillin-resistant Staphylococcus epidermidis NRS101 after 18 to 20 hrs by CLSI-based broth microdilution assay; format: functional; outline: as §1
Enterococcus faecalis = experiment: Antibacterial activity against vancomycin-resistant Enterococcus faecalis ATCC 51299 after 18 to 20 hrs by CLSI-based broth microdilution assay; format: functional; outline: as §1
Pseudomonas aeruginosa = experiment: Antibacterial activity against Pseudomonas aeruginosa ATCC 27853; format: functional
J774 = experiment: Cytotoxicity against mouse J774 cells after 24 hrs by MTS assay; format: cell-based; settings: j774, 24 h
Outline: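 J774 murine macrophages were incubated with compound for 24 h, then given MTS reagent for 4 h. Absorbance was read at OD490.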

Staphylococcus aureus [18] = experiment: Antibacterial activity against methicilline-sensitive Staphylococcus aureus ATCC 6538 after 18 to 20 hrs by CLSI-based broth microdilution assay; format: functional; outline: as §1
[19] = Volume of drug distribution in Sprague-Dawley rat at 50 mg/kg, po administered via gavage measured over 12 hrs by LC-MS/MS analysis; format: ADME, organism-based; settings: in vivo; outline: as §4
Staphylococcus aureus [20] = experiment: Antibacterial activity against methicillin-resistant Staphylococcus aureus NRS384 USA300 after 18 to 20 hrs by broth microdilution assay; format: functional; outline: as §1
Caco-2 [21] = experiment: Cytotoxicity against human Caco2 cells up to 32 ug/ml after 2 hrs by MTS assay; format: cell-based; settings: caco-2, 2 h
HaCaT [22] = experiment: Cytotoxicity against human HaCaT cells up to 32 ug/ml after 2 hrs by MTS assay; format: cell-based

Row | Compound | MIC (Staphylococcus aureus [1]) [µg/mL] | MIC (Klebsiella pneumoniae) [µg/mL] | inhibition (INH) (Staphylococcus aureus [4]) [%] | MBC (Staphylococcus aureus [7]) [µg/mL] | MBC (Escherichia coli [8]) [µg/mL] | MBC (Staphylococcus aureus [10]) [µg/mL] | inhibition (Staphylococcus aureus [13]) | MIC (Acinetobacter baumannii) [µg/mL] | MIC (Staphylococcus aureus [14]) [µg/mL] | MIC (Escherichia coli [15]) [µg/mL] | MIC [17] [µg/mL] | MIC (Enterococcus faecalis) [µg/mL] | MIC (Pseudomonas aeruginosa) [µg/mL] | MIC (Staphylococcus aureus [18]) [µg/mL] | MIC (Staphylococcus aureus [20]) [µg/mL] | also measured
1 | C/C(=N\NC(=N)N)c1sc(-c2ccc(N3CCCCC3)cc2)nc1C | 8 (≈ 22.4 µM) | 64 (≈ 180 µM) | 72 | 8 (≈ 22.4 µM) | 64 (≈ 180 µM) | 8 (≈ 22.4 µM) | Active | 32 (≈ 89.8 µM) | 4 (≈ 11.2 µM) | 32 (≈ 89.8 µM) | 8 (≈ 22.4 µM) | 16 (≈ 44.9 µM) | > 64 | 4 (≈ 11.2 µM) | 4 (≈ 11.2 µM) | Activity (Staphylococcus aureus [2]): 1.18 log10CFU/ml; half-life [3]: 4 h; CL/F [5]: 12.7 mL/min; Activity (HaCaT [6]): Non-Toxic; Cmax [9]: 9700 to 10000 ng/mL; Tmax [11]: 1.3 h; inhibition (INH) (Staphylococcus aureus [12]): 93.2%; Activity (Caco-2 [16]): Non-Toxic; Activity (J774): Non-Toxic; Vd [19]: 4.42 L
2 | C/C(=N\NC(=N)N)c1sc(-c2ccc(N3CCCC(C)C3)cc2)nc1C (configuration not stated) | 8 (≈ 21.6 µM) | 16 (≈ 43.2 µM) | 50 | 16 (≈ 43.2 µM) | 32 (≈ 86.4 µM) | 16 (≈ 43.2 µM) | Active | 32 (≈ 86.4 µM) | 8 (≈ 21.6 µM) | 32 (≈ 86.4 µM) | 4 (≈ 10.8 µM) | 8 (≈ 21.6 µM) | > 64 | 8 (≈ 21.6 µM) | 4 (≈ 10.8 µM) | Activity (Caco-2 [21]): Non-Toxic; Activity (HaCaT [22]): Non-Toxic
